# Source: PubChem
# Rev-RRE block = disrupts HIV-1 Rev binding to RRE RNA | P05866 | Rev peptide-RRE RNA binding, FRET | inhibition, % at 8 µM | actives 0.79% (n = 97,000) | AID 704;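 active = inhibition above the screen-wide mean plus 3 SD, cut at about 35% in these data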
# Target sequence (P05866 whole entry, looked up): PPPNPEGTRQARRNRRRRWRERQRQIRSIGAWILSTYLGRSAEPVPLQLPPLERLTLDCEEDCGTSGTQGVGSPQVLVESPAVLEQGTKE
#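 assay system = Cy5-tagged RRE RNA duplex with fluorescein-tagged Rev peptide | incubation = 5 + 15 min at 25 °C | also added = labelled Rev peptide | measure = % inhibition of FRET ratio versus controls | benchmarks = DMSO wells as 0% and neomycin B wells as 100% inhibition | measured by = FRET fluorescence readout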
# S1P2 agonist = activates the human S1P2 receptor. O95136. S1P2-expressing cell line, agonist reporter read-out. actives 0.46% (n = 97,000). activation, % at 4.5 µM; in the data active = activation above about 16%
# Target sequence (O95136 whole entry, looked up): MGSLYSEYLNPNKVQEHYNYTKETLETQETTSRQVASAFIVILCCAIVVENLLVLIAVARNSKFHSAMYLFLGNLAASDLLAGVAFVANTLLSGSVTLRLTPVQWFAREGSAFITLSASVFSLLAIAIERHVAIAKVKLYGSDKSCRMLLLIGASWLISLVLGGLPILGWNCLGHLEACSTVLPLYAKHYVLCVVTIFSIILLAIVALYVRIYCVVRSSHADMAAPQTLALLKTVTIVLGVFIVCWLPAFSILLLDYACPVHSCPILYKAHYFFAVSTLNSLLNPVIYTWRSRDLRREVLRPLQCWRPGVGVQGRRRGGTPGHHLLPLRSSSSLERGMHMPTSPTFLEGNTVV
# GALR2 ag = agonists of human galanin receptor 2 (GALR2); O43603; GALR2-expressing cells, agonist activation read-out; activation, % (concentration not given with the values); actives 0.48% (n = 140,000); AID 803; in the data active = activation above about 5%, passing the limit was not always enough
# S1P2 antag = blocks the human S1P2 receptor; O95136; cell-based S1P2 antagonist assay, inhibition at 5 uM; inhibition, % at 5 µM; actives 0.21% (n = 97,000); in the data active = inhibition above about 45%;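 also: CRE beta-lactamase reporter cells expressing human S1P2 stimulated with S1P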
# GALR2 antag = antagonists of human galanin receptor 2 (GALR2) | O43603 | GALR2-expressing cells, antagonist mode | inhibition, % at 4 µM | actives 0.39% (n = 140,000); in the data active = inhibition above about 27%;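 also: cells stimulated with galanin 1-16 at roughly its EC80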
# Numbers stand for hits; i = inactive; nt = no result shown; [ ] = another dose, or the depositor's remark. A selection: hits, their analogues and other compounds. The true share with any hit is near 1.6%.
SMILES,Rev-RRE block,S1P2 agonist,GALR2 ag,S1P2 antag,GALR2 antag
Cc1ccc(Cn2cccc(-c3nc4ccccc4s3)c2=O)cc1,i,77,65,i,i
O=C1CN(c2nc(-c3ccccc3)c3cc(Cl)ccc3n2)c2ccccc2N1,nt,nt,i,nt,i
CC(C)C1N=C2c3ccccc3N=C(SCc3cc(=O)n4cc(Cl)ccc4n3)N2C1=O (stereo unspecified),i,25,i,i,i
COc1cccc(C2C(C(=O)Nc3nc4ccccc4s3)=C(C)NC3=C2C(=O)CC(C)(C)C3)c1OC (stereo unspecified),i,i,i,i,i
CCOC(=O)c1cc(-c2ccccc2)sc1NC(=O)C(C)OC(=O)c1cccnc1Cl (stereo unspecified),nt,nt,i,nt,i
C=CCNCCCCOc1ccc(Br)cc1C,nt,nt,i,nt,i
CC(C)c1cccc(C(C)C)c1NC(=O)COC(=O)c1ccc2c(c1)S(=O)(=O)c1ccccc1C2=O,nt,nt,i,nt,i
CC(=O)OC[C@H]1O[C@@H](O/N=C/C[C@@H]2C=C[C@H](OC(C)=O)[C@@H](COC(C)=O)O2)[C@H](OC(C)=O)[C@@H](OC(C)=O)[C@@H]1OC(C)=O,nt,nt,i,nt,i
CCCCC1(CC(=O)OC)C(=O)N(c2ccccc2)N(c2ccccc2)C1=O,nt,nt,i,nt,i
CN1CCc2c(sc(/N=C/c3cccs3)c2C(N)=O)C1,80.8,i,i,i,i
N#CC1=C(N)OC2=C(CC/C2=C\c2ccccc2Cl)C1c1ccccc1Cl (stereo unspecified),nt,nt,i,nt,i
O=C(/C=C\c1cccs1)c1c(O)ccc2ccc(=O)oc12,nt,nt,i,nt,i
C=C(C)CNC(=S)N/N=C1\CCCCc2ccccc21,nt,nt,6.1,nt,i
CCOC(=O)N1CCN(C(=O)c2cnc(Nc3ccccc3OC)c3ccccc23)CC1,nt,nt,7.0,nt,i
Cc1cc2c(=O)n(CC(=O)N3CCN(c4ccc(F)cc4)CC3)cnc2s1,i,31.1,i,i,i
COc1ccc(C2Nc3ccccc3C(=O)N2c2ccc(F)cc2)cc1CSc1ccccn1 (stereo unspecified),nt,nt,6.4,nt,i
Cc1ccc(Cn2cccc(NC(=O)NCc3ccccc3)c2=O)cc1,i,i,i,i,i
CCNc1c2c3c(cccc3n(C)c1=O)C(=O)c1ccccc1-2,142[fluorescence artefact?],i,i,i,i
CNc1ccc(Br)cc(C(=O)/C=C/c2cccc(OC)c2)c1=O,53,i,i,i,i
COc1ccc(Nc2nnc(SCc3cc(=O)n4ccsc4n3)s2)cc1,41.8,i,i,i,i
Cn1c(=O)oc2cc(S(=O)(=O)N3CCN(C(=O)c4ccco4)CC3)ccc21,41,i,i,i,i
Fc1ccc(C2=CC(c3ccco3)n3ncnc3N2)cc1 (stereo unspecified),nt,nt,i,nt,i
CCOc1ccccc1C1C(C(=O)OC)=C(N)OC2=C1C(=O)CCC2 (stereo unspecified),nt,nt,i,nt,i
CSc1ccc(C2C(C#N)=C(N)Oc3c2ccc(=O)c2c(C)oc(C)c32)cc1 (stereo unspecified),43,i,i,i,i
COc1ccc(NC(=O)c2sc3nc(Cc4ccccc4)cc(C(F)(F)F)c3c2N)cc1OC,nt,nt,i,nt,i
SMILES,Rev-RRE block,S1P2 agonist,GALR2 ag,S1P2 antag,GALR2 antag
COc1ccc(/C=N/Nc2ccc([N+](=O)[O-])cc2)cc1Cn1cc([N+](=O)[O-])cn1,54,i,i,i,i
CC(C)(C)C1=C(C#N)C(c2ccc3c(c2)OCO3)C(C#N)=C(N)O1 (stereo unspecified),i,i,i,i,i
c1ccc(CSc2nnc(-c3ccco3)n2Cc2ccco2)cc1,i,i,i,i,i
O=C(c1ccc(Cl)cc1)C1C2C(=O)N(c3ccccc3)C(=O)C2C2CCCN21 (stereo unspecified),58.0,i,i,i,i
Cc1nnc(NC(=O)c2sc3nc(-c4cccs4)cc(C(F)(F)F)c3c2N)s1,99[fluorescence artefact?],i,i,i,i
Cc1ccc(S(=O)(=O)/N=C(\Nc2cc(C)on2)c2ccc(Cl)cc2)cc1,nt,nt,i,nt,i
CCOC(=O)CSc1ncnc2c(C(=O)OCC)c3n(c12)CCC3,nt,nt,i,nt,i
CCOc1ccc(Br)cc1C1C(C(=O)OC)=C(N)Oc2cc(N(C)C)ccc21 (stereo unspecified),38,i,i,i,i
CC(C)c1ccc(C2CC(=O)N3CN(C)CSC3=C2C#N)cc1 (stereo unspecified),i,i,i,i,i
CC(CCc1ccccc1)NC(=O)COc1ccc(S(=O)(=O)N2CCOCC2)cc1[N+](=O)[O-] (stereo unspecified),nt,nt,i,nt,i
O=C(Cc1nn[nH]n1)c1ccccc1O,nt,nt,i,nt,i
CCNc1ccc(Br)cc(C(=O)/C=C/c2c(Cl)cccc2Cl)c1=O,89[fluorescence artefact?],i,i,i,i
Cc1ccc(S(=O)(=O)CCC(=O)N2CCc3ccccc32)cc1,i,42,i,i,i
Cc1ccc2nc3c(cc2c1)c(NC(=O)c1ccccn1)nn3CC(C)C,i,19,i,i,i
Nc1c(C(=O)Nc2ccccc2)sc2nc3c(c(-c4ccco4)c12)CCC3,i,i,i,i,i
Cc1ccccc1-c1nnc(NC(=O)CSc2nc3ccccc3s2)s1,nt,nt,i,nt,i
COc1ccc(N=Nc2nc3ccc(Br)cc3n2C)cc1,101.2[fluorescence artefact?],i,i,i,i
Cc1ccc(CSCCNS(=O)(=O)c2ccc(C)cc2)cc1,nt,nt,i,nt,i
COC(=O)c1ccc(/C=C(\C#N)c2nc3ccccc3s2)cc1,i,i,i,i,i
COc1ccc(-c2nn(-c3ccccc3)cc2/C=N/NC(=O)c2ccc(Br)o2)cc1,i,i,i,47,i
c1ccc2[nH]c3cc4ncnc4cc3nc2c1,nt,nt,i,nt,i
Cc1nnc(-c2ccccc2)c(=O)n1/N=C/c1c(O)ccc2ccccc12,130[fluorescence artefact?],i,i,i,i
COc1cccc(C(=O)N2C(C(=O)O)CSC2c2ccccc2Cl)c1 (stereo unspecified),nt,nt,i,nt,i
OCCN(CCO)c1ncnc2c1oc1ccc(Br)cc12,i,20,i,i,i
N#CC1=C(N)C(C#N)(C#N)[C@H](c2c(F)cccc2F)[C@H]2CC3(CC=C12)OCCO3,56,i,i,i,i
SMILES,Rev-RRE block,S1P2 agonist,GALR2 ag,S1P2 antag,GALR2 antag
COc1ccc(-c2cc(C3CCN(c4cc(Cl)nc(N)n4)CC3)[nH]n2)cc1,i,i,i,i,i
O=C(OCCN1C(=O)c2ccccc2C1=O)c1cc(S(=O)(=O)N2CCOCC2)ccc1F,i,18.3,i,i,i
O=C1Nc2ccccc2N(O)N1c1ccc(S(=O)(=O)N2CCCCCC2)cc1,nt,nt,i,nt,i
Cc1oc(C)c2c(=O)ccc3c(c12)OC(N)=C(C#N)C3c1ccccc1Cl (stereo unspecified),97[fluorescence artefact?],i,i,i,i
CCOC(=O)N1CCC(NC(=O)CNS(=O)(=O)c2ccc(Br)s2)CC1,i,i,i,i,i
COc1ccc(-c2nn(-c3ccccc3)cc2/C=N/NC(=O)c2ccc3c(c2)OCO3)cc1,i,i,i,i,i
CCCCCCCCC[n+]1cccc2c3ccccc3ccc21,i,i,i,47.6,i
CC1=CCC2C(=O)N(c3ccccc3OC(=O)c3ccccc3F)C(=O)C2C1 (stereo unspecified),nt,nt,i,nt,i
NCC[C@H](O)C(=O)N[C@@H]1C[C@H](N)[C@@H](O[C@H]2O[C@H](CN)[C@@H](O)[C@H](O)[C@H]2O)[C@H](O)[C@H]1O[C@H]1O[C@H](CO)[C@@H](O)[C@H](N)[C@H]1O,nt,nt,i,nt,i
CC(NC(=O)C1(c2cccs2)CCOCC1)c1ccccc1 (stereo unspecified),nt,nt,i,nt,i
COc1ccc(/C=N/NC(=O)c2ccc(COc3ccccc3Cl)o2)c(OC)c1C,nt,nt,8.0,nt,i
O=C(OCC(=O)N1N=C(c2ccc(Cl)cc2)CC1c1ccco1)c1ccccc1O (stereo unspecified),i,i,i,i,i
